CSN deneddyl inh – inhibitors of CSN-mediated cullin deneddylation, primary screen, biochemical, fluorescence polarization, uHTS. COP9 signalosome complex subunit 5 (Homo sapiens), Q92905. Purified CSN, SCF-Nedd8-OG deneddylation. inhibition, % at 12.5 µM. 0.38% of 360,000 active;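 active = pattern-corrected inhibition above about 35%, with an unprinted fluorescence ratio check between 0.5 and 1.5, limit read from the data, passing the limit was not always enough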
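Assay system: purified human Csn5 enzyme expressed in HEK293T cells; Input: 0.24 nM Csn5 enzyme, final concentration; Reagent: 10 nM SCFSkp2-Nedd8OG; Compound dosing: 12.5 µM single point; Times: reaction 90 min, room temperature; Technique: fluorescence polarization readout.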
LEDGF integ inh – blockers of LEDGF/p75-dependent integrase strand transfer – biochemical, TR-FRET, high throughput, primary screen; TR-FRET IN-LEDGF/p75 DNA integration, Eu/Cy5; 0.64% of 370,000 active; inhibition, % at 3.7 µM;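 active = inhibition above the screen-wide mean plus 3 SD, cut at about 13% in these data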;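 also: signal is the Cy5 over europium emission ratio at 671 and 618 nm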
ATG4B inhibitor – ATG4B protease inhibitors, primary screen, biochemical, fluorescence, uHTS; Cysteine protease ATG4B (Homo sapiens), Q9Y4P1; ATG4B cleavage of LC3-PLA2, NBD-HPC fluorescence, 1 h; inhibition, % at 8.33 µM; 0.51% of 340,000 active; AID 504462, 2011; in the data active = inhibition above about 40%
UHRF1 MBD2 ctr – UHRF1 methylated DNA binding inhibitors, primary screen, counter-screen for MBD2 inhibitor project, biochemical, TR-FRET, human UHRF1, single concentration; E3 ubiquitin-protein ligase UHRF1 (Homo sapiens), Q96T88; UHRF1 binding to methylated oligo; inhibition, % at 4.4 µM; 0.75% of 370,000 active; AID 687016, 2013; in the data active = inhibition above about 21%;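 also: UHRF1 SRA domain binding a hemimethylated CpG hairpin DNA probe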
Target sequence (Q96T88 whole entry, looked up, the tested form may be a part): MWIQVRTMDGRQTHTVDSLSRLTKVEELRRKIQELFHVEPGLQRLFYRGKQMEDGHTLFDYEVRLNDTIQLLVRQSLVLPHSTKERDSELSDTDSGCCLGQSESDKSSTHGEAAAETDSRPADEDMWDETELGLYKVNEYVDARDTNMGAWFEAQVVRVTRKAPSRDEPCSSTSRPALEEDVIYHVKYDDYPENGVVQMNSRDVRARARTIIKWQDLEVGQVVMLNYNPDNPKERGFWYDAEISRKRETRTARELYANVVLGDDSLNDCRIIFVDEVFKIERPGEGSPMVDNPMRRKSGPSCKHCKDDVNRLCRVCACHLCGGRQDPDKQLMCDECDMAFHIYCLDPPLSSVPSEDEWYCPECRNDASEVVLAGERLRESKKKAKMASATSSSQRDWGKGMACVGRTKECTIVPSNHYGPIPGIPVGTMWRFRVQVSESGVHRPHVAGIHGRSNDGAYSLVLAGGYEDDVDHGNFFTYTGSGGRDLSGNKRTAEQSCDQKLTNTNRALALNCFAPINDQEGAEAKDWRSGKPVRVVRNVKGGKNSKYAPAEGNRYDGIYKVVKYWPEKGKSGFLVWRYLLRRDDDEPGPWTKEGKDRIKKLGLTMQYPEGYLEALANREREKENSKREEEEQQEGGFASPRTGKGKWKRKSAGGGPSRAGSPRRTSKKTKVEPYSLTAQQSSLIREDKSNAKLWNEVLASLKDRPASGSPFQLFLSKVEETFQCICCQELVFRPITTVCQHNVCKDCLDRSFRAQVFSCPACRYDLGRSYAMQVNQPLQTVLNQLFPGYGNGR
MBD2 inh – inhibitors of MBD2 binding to methylated DNA, primary screen, biochemical, TR-FRET, DNA-binding domain, human. Methyl-CpG-binding domain protein 2 (Homo sapiens), Q9UBB5. 0.31% of 370,000 active. inhibition, % at 4.4 µM. MBD2 binding to methylated oligonucleotide; in the data active = inhibition above about 13%
rCAG RNA binder – binders of r(CAG) RNA repeats, primary screen, biochemical, fluorescence | 1.3% of 370,000 active | r(CAG) RNA repeat, TO-PRO-1 dye displacement fluorescence | inhibition, % at 3 µM | AID 651821, 2012;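 active = inhibition above the plate cutoff, the mean of all test compounds on that plate plus 3 SD, cut at about 35% in these data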;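 also: higher means more dye released from RNA so lower well fluorescence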
rCAG binder conf – small molecules binding CAG repeat RNA – biochemical, fluorescence, confirmation | AID 652065, 2013 | shares compounds with rCAG RNA binder | r(CAG) RNA repeat, TO-PRO-1 dye displacement fluorescence | 70% of 4,300 active | inhibition, % at 3 µM;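 active = inhibition above a per-plate cutoff, the mean inhibition of sample wells plus 3 SD, cut at about 35% in these data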;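 also: loss of TO-PRO-1 fluorescence as compound displaces dye from 1x1 AA loop RNA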
DNA CAG counter – displacement of TO-PRO-1 from CAG DNA duplex, counter-screen for rCAG RNA repeat binder project, biochemical, fluorescence, TO-PRO-1 dye, d(CAG) DNA oligo. shares compounds with rCAG RNA binder. inhibition, % at 3 µM. d(CAG) DNA oligo TO-PRO-1 dye displacement. 94% of 4,300 active. AID 652068, 2013;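 active = inhibition above its plate's cutoff, the mean test-well inhibition plus 3 SD, cut at about 4.8% in these data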;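 also: hits displace the dye from DNA and so lower well fluorescence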
DNA CAG DR – inhibitors of DNA CAG/GTC TO-PRO-1 complex, dose response, counter-screen for rCAG RNA repeat binder project, biochemical, fluorescence, TO-PRO-1 dye; shares compounds with rCAG RNA binder; DNA CAG/GTC duplex TO-PRO-1 dye displacement fluorescence; IC50, µM; 20% of 250 active; AID 686960, 2013; in the data active = IC50 below about 10 µM
Of the large screens only hits and unclear results are named; the others gave an inactive call (follow-up assays come after a bar, where shown). A selection: hits, their analogues and other compounds. The true share with any hit is near 3.1%.

Cc1n[nH]c(=O)c2c(NC(=O)CSc3nn(-c4ccc(F)cc4)c(=S)s3)oc(C)c12	rCAG RNA binder 39.7 | rCAG binder conf inactive | DNA CAG counter 12.5
O=C(O)c1cccc(Nc2nc3ccccc3nc2NS(=O)(=O)c2ccccc2)c1	rCAG RNA binder 36.4 | rCAG binder conf 38.6 | DNA CAG counter 11.6
Cc1ccc(-c2nc3ccccc3[nH]2)cc1NC(=O)c1ccc2c(c1)OCO2	none
CC1(C(=O)NS(=O)(=O)c2ccc(Cl)s2)CCN1C(=O)C1(c2ccccc2)CCCC1 (stereo unspecified)	rCAG RNA binder 48.9 (no result: ATG4B inhibitor) | rCAG binder conf 50.8 | DNA CAG counter 15.7
Cc1cnc(C(=O)OCC(=O)Nc2oc(-c3ccccc3)c(-c3ccccc3)c2C#N)cn1	rCAG RNA binder 46 | rCAG binder conf 51 | DNA CAG counter 14
Cc1cc(NC(=O)c2ccc(NS(=O)(=O)c3ccc(F)cc3)cc2)no1	none (no result: CSN deneddyl inh, ATG4B inhibitor)
CC(C)C(=O)N1CC[C@H]2[C@H](CCCN2Cc2ccc(F)cc2)C1	none (no result: CSN deneddyl inh, ATG4B inhibitor)
O=C(NC(Cc1c[nH]c2ccccc12)C(=O)O)OCC1c2ccccc2-c2ccccc21 (stereo unspecified)	rCAG RNA binder 69.5 (no result: ATG4B inhibitor) | rCAG binder conf 59.1 | DNA CAG counter 18.4
O=C(C=Cc1ccco1)c1ccc2ccccc2c1	rCAG RNA binder 38.2 | rCAG binder conf inactive | DNA CAG counter 10.0
CC(C)(C)c1ccc(C(=O)NCCC(=O)Nc2ccc(S(=O)(=O)Nc3nccs3)cc2)cc1	rCAG RNA binder 57.2 | rCAG binder conf 54.2 | DNA CAG counter 20.0
CCCN1CCN(C(=O)c2ccc(Sc3ccc(C)cc3)c(NC(C)=O)c2)CC1	none
Clc1ccc(-c2nnc3n2N=C(c2ccc(-c4ccccc4)cc2)CS3)cc1	none (no result: CSN deneddyl inh, ATG4B inhibitor)
Cc1ccc(CN2C(=O)N/C(=C/c3ccc(-c4ccc(C(=O)O)cc4)o3)C2=O)cc1	none
Cc1noc(NS(=O)(=O)c2ccc(N/C=C\C(=O)c3ccc4c(c3)OCO4)cc2)c1C	rCAG RNA binder 44 | rCAG binder conf 43 | DNA CAG counter 14
COc1ccc(-c2ccc3c(n2)CCCN3S(=O)(=O)c2ccccc2)cc1	none (no result: CSN deneddyl inh, ATG4B inhibitor)
CCCCC[C@@H]1C=C(C(=O)O)[C@H](c2ccc(Br)cc2)N1S(=O)(=O)c1ccc(C)cc1	rCAG RNA binder 80.5 | rCAG binder conf 69.2 | DNA CAG counter 30.9
CCn1c2c(n(C(C)=O)c1=O)C=C(C(=O)N1CCCC1)C(C)C(c1ccccc1)=C2 (stereo unspecified)	none (no result: CSN deneddyl inh, ATG4B inhibitor)
Cc1ccc(-n2c(O)c(/C=N/NC(=O)C3COc4ccccc4O3)c3ccccc3c2=O)cc1 (stereo unspecified)	rCAG RNA binder 82 | rCAG binder conf 75 | DNA CAG counter 38
CC(C)c1cc(C(=O)NNC(=S)NCc2ccco2)c(O)c(C(C)C)c1	rCAG RNA binder 65 | rCAG binder conf 58 | DNA CAG counter 24
O=C(OC12CCCN(C1)/C(=C/c1ccncc1)C2)C1CCCCC1 (stereo unspecified)	none (no result: CSN deneddyl inh, ATG4B inhibitor)
Cc1ccc(CSc2nnc(-c3cccc(S(=O)(=O)N4CCOCC4)c3)n2CC(C)C)cc1	rCAG RNA binder 49 | rCAG binder conf inactive | DNA CAG counter inactive
CN(CCc1ccccn1)C(=O)c1ccc(Sc2ccccc2Cl)c([N+](=O)[O-])c1	none (no result: CSN deneddyl inh, ATG4B inhibitor)
O=C(O)c1cnn(-c2nc(-c3ccc(Cl)c(Cl)c3)cs2)c1C(F)(F)F	rCAG RNA binder 64 | rCAG binder conf 44 | DNA CAG counter 9.5
Cc1cccc(NC(=S)N(Cc2ccc(Cl)cc2)Cc2ccc(C(=O)O)cc2)c1	none
COC(=O)[C@]12C[C@H](CC(=O)NCc3ccccc3)C(=O)N(Cc3cccc4ccccc34)C1=C[C@H](C1CCCC1)O[C@@H]2C	none (no result: CSN deneddyl inh, ATG4B inhibitor)
O=C(COc1ccccc1)Nc1cc(NC(=O)COc2ccccc2)cc(C(=O)O)c1	none
CCOC(=O)N1C(=O)C[C@](Sc2ccc(OC)cc2)(C(=O)N(C)C)[C@H]1c1ccc(OC)cc1	none (no result: CSN deneddyl inh, ATG4B inhibitor)
CC[C@H]1OC(=O)[C@H](C)[C@@H](O[C@H]2C[C@@](C)(OC)[C@@H](O)[C@H](C)O2)C(C)[C@@H](O[C@@H]2O[C@H](C)C[C@H](N(C)C)[C@H]2O)[C@](C)(O)C[C@@H](C)CN(C)[C@H](C)[C@@H](O)[C@]1(C)O (stereo partly specified)	none (no result: CSN deneddyl inh, ATG4B inhibitor)
CNC(=S)N/N=C/c1ccc(-c2ccc(Cl)c([N+](=O)[O-])c2)o1	none
Cc1cccc(C2(c3cccc(C)c3)CC2C(=O)Nc2ccc([N+](=O)[O-])cc2O)c1 (stereo unspecified)	rCAG RNA binder 49.1 | rCAG binder conf 52.0 | DNA CAG counter 21.9
CCC(C)C(=O)Nc1ccc(S(=O)(=O)Nc2nccs2)cc1 (stereo unspecified)	none
O=C(Nc1cc(Br)ccc1O)c1cc(-c2ccco2)on1	rCAG RNA binder 42.5 | rCAG binder conf 42.0 | DNA CAG counter 19.1
CC(C)c1ccc(-c2csc(NC(=O)c3cccs3)c2C(=O)O)cc1	rCAG RNA binder 83 | rCAG binder conf 77 | DNA CAG counter 33 | DNA CAG DR 7.8
CCn1c2ccccc2c2cc(NC(=O)c3cc4c(C)nn(-c5ccccc5)c4s3)ccc21	none (no result: CSN deneddyl inh, ATG4B inhibitor)
O=C(O)[C@@H]1CCCN1C(=O)c1ccccc1N1C(=O)[C@@H]2Cc3c([nH]c4ccccc34)C(c3cccc(Cl)c3)N2C1=O (stereo partly specified)	rCAG RNA binder 35.2 | rCAG binder conf 49.4 | DNA CAG counter 13.1
COc1ccc(NC(=O)Nc2ccccc2OC)cc1	none
CCCCOCCCNC(=O)C[C@H]1C(=O)N(Cc2ccc(OC)cc2)C2=CCCCC[C@@]21C(=O)OC	none (no result: CSN deneddyl inh, ATG4B inhibitor)
Cc1ccc(SCCc2cc[n+](CC(=O)c3ccccc3)cc2)cc1	none
CC(=C\c1ccccc1)/C=C1/SC(=S)N(C(C(=O)O)C(C)C)C1=O (stereo unspecified)	rCAG RNA binder 69 | rCAG binder conf 63 | DNA CAG counter 25

Compound activity deposited in PubChem BioAssay by several laboratories.
